From ChEMBL document CHEMBL4392849, “Design, synthesis, evaluation and molecular modeling study of 4-N-phenylaminoquinolines for Alzheimer disease treatment” (Bioorg Med Chem Lett, 2019)

How the values were obtained:
Acetylcholinesterase = Acetylcholinesterase (Electrophorus electricus, UniProt O42275); experiment: Inhibition of electric eel AChE using acetylthiocholine iodide as substrate preincubated for 15 mins followed by substrate addition by Ellman's method
Cholinesterase = Cholinesterase (Equus caballus, UniProt P81908); experiment: Inhibition of equine serum BChE using butyrylthiocholine iodide as substrate preincubated for 15 mins followed by substrate addition by Ellman's method; format: single protein
Sequence of Cholinesterase (P81908 whole entry): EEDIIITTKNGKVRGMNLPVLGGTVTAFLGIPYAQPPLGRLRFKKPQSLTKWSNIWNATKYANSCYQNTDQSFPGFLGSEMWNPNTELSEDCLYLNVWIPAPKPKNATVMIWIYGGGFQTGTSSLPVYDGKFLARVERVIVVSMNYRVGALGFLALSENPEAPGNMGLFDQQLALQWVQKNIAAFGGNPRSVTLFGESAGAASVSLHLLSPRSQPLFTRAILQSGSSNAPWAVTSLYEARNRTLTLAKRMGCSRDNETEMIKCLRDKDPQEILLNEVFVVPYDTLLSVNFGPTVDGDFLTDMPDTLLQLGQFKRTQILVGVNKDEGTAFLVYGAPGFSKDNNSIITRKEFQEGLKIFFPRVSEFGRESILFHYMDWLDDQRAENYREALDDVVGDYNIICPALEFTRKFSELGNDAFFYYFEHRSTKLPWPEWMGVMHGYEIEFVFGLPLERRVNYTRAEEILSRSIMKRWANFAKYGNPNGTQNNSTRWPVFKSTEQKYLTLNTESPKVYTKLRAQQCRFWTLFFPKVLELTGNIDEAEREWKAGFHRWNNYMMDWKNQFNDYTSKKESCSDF
Method in brief: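 Ellman method run at pH 8.0 in 0.1 M sodium phosphate buffer. Compounds come from 10 mM DMSO stocks diluted in buffer. Enzyme solution is 0.05 U/ml and DTNB stock is 10 mM. These are held 15 min at 25°C, then 7.5 mM butyrylthiocholine iodide stock is added. Percent inhibition comes from hydrolysis rate with versus without inhibitor.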

Sequence of Acetylcholinesterase (O42275 whole entry): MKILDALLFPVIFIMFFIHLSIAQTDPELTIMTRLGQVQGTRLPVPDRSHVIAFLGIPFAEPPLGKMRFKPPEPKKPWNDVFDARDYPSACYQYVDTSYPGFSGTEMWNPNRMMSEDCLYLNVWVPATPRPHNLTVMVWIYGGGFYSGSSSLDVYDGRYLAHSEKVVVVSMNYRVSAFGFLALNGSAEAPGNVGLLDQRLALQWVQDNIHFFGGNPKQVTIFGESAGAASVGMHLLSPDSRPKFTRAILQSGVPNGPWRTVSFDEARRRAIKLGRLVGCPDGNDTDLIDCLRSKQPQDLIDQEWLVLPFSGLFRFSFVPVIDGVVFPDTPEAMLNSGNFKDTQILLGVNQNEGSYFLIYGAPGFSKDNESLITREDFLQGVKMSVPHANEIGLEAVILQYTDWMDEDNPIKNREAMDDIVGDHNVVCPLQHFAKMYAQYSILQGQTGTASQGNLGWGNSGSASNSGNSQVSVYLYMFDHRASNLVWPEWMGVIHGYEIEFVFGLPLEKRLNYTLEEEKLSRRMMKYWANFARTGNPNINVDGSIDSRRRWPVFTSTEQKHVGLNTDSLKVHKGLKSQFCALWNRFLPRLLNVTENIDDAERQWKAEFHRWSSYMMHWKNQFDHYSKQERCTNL

SMILES | IC50 (Acetylcholinesterase) [µM] | IC50 (Cholinesterase) [µM]
COc1cc2c(Nc3cccc(O)c3)c([N+](=O)[O-])cnc2cc1OCCCN(C)Cc1ccccc1 | 0.71 | 10.8
COc1ccccc1Nc1c([N+](=O)[O-])cnc2cc(OCCCN(C)Cc3ccccc3)c(OC)cc12 | 7.9 | 8.67
COc1cc2c(Nc3cccc(C(F)(F)F)c3)c([N+](=O)[O-])cnc2cc1OCCCN(C)Cc1ccccc1 | 7.78 | 55.4
COc1cc2c(Nc3ccc(Cl)cc3Cl)c([N+](=O)[O-])cnc2cc1OCCCN(C)Cc1ccccc1 | 1.85 | 58.7
COc1cccc(Nc2c([N+](=O)[O-])cnc3cc(OCCCN(C)Cc4ccccc4)c(OC)cc23)c1 | 1.72 | 9.19
COc1cc2c(Nc3cccc(C)c3)c([N+](=O)[O-])cnc2cc1OCCCN(C)Cc1ccccc1 | 1.86 | 2.78
COc1cc2c(Nc3cccc(Cl)c3)c([N+](=O)[O-])cnc2cc1OCCCN(C)Cc1ccccc1 | 0.83 | 15.2
COc1cc2c(Nc3ccc(Cl)cc3)c([N+](=O)[O-])cnc2cc1OCCC[n+]1ccccc1 | 0.92 | 14.2
COc1cc2c(Nc3ccc(O)cc3)c([N+](=O)[O-])cnc2cc1OCCCN(C)Cc1ccccc1 | 0.74 | 17.4
COc1cc2c(Nc3ccccc3Cl)c([N+](=O)[O-])cnc2cc1OCCCN(C)Cc1ccccc1 | 0.86 | 2.65
COc1cc2c(Nc3ccc(C)cc3)c([N+](=O)[O-])cnc2cc1OCCCN(C)Cc1ccccc1 | 11.8 | 73.6
COc1cc2c(Nc3ccccc3)c([N+](=O)[O-])cnc2cc1OCCCN(C)Cc1ccccc1 | 0.65 | 10.1
COc1ccc(Nc2c([N+](=O)[O-])cnc3cc(OCCCN(C)Cc4ccccc4)c(OC)cc23)cc1 | 10.9 | 50.4
COc1cc2c(Nc3ccc(Cl)cc3)c([N+](=O)[O-])cnc2cc1OCCCN(C)Cc1ccccc1 | 1.88 | 17.4
COc1cc2c(Nc3ccccc3C)c([N+](=O)[O-])cnc2cc1OCCCN(C)Cc1ccccc1 | 10.1 | 29.7
